Measured values taken from ChEMBL document CHEMBL1152321, “Recent advances in the chemistry and biology of new generation taxoids” (J Nat Prod, 2009).
The source made the active and inactive calls. The rule behind the calls is not given here.

Key:
[1] = Activity ratio of compound IC50 to paclitaxel IC50 for paclitaxel and cyclosporine-resistant human A2780TC3 cells overexpressing class 3 beta-tubulin; format: functional
[2] = system: A2780; test: Cytotoxicity against human topotecan-resistant A2780 cells after 72 hrs; format: functional, cell-based; conditions: A2780, 72 h
[3] = Cytotoxicity against human paclitaxel and cyclosporine-resistant A2780TC3 cells overexpressing class 3 beta-tubulin after 72 hrs; format: functional, cell-based; conditions: A2780TC3, 72 h
[4] = system: A2780; test: Resistance factor, ratio of IC50 for paclitaxel and cyclosporine-resistant human A2780TC3 cells overexpressing class 3 beta-tubulin to IC50 for wild type human A2780 cells; format: functional
[5] = system: A2780; test: Cytotoxicity against human cisplatin-resistant A2780 cells after 72 hrs; format: functional, cell-based; conditions: A2780, 72 h
[6] = Cytotoxicity against human A2780/ADR cells after 72 hrs; format: functional, cell-based
[7] = system: A2780; test: Cytotoxicity against human wild type A2780 cells after 72 hrs; format: functional, cell-based; conditions: A2780, 72 h
[8] = Cytotoxicity against human paclitaxel and cyclosporine-resistant A2780TC1 cells overexpressing class 3 beta-tubulin after 72 hrs; format: functional, cell-based; conditions: A2780TC1, 72 h
[9] = system: PANC-1; test: Cytotoxicity against human PANC1 cells expressing mdr1, mrp1, mrp2, lrp genes after 72 hrs; format: functional, cell-based; conditions: PANC-1, 72 h
[10] = system: Mus musculus; test: Toxicity in SCID mouse xenografted with human DLD1 cells assessed as decrease in body weight at 20 mg/kg, iv administered on day 5, 8, 11 post tumor implantation; format: organism-based, DLD-1; design: dose 20 mg/kg, route intravenous; conditions: in vivo
[11] = system: NCI-H460; test: Cytotoxicity against human H460 cells after 72 hrs; format: functional, cell-based; conditions: NCI-H460, 72 h
[12] = Cytotoxicity against P-glycoprotein deficient wild type human LCC-6 cells after 72 hrs; format: functional, cell-based; conditions: LCC-6, 72 h
[13] = Cytotoxicity against human LCC-6 cells expressing P-glycoprotein after 72 hrs; format: functional, cell-based; conditions: LCC-6, 72 h
[14] = system: DLD-1; test: Antitumor activity against human DLD1 cells expressing P-glycoprotein xenografted in SCID mouse assessed as tumor growth delay at 20 mg/kg, iv administered on day 5, 8, 11 post tumor implantation; format: functional
Procedure, shortened: (§1)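 SCID mice carrying subcutaneous Pgp+ DLD-1 human colon tumours were dosed i.v. q3d×3 on days 5, 8 and 11 after implant, in Tween/EtOH vehicle, with vehicle and untreated control groups. Growth delay was compared with controls by Cox-Mantel test. Cures were mice with no palpable tumour on day 167. Toxicity was counted as death or more than 20% body-weight loss.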

[15] = system: DLD-1; test: Antitumor activity against human DLD1 cells expressing P-glycoprotein xenografted in SCID mouse assessed as no palpable tumors at 20 mg/kg, iv administered on day 5, 8, 11 post tumor implantation measured on day 167; format: functional, organism-based; design: dose 20 mg/kg; procedure, shortened: as §1
[16] = Cytotoxicity against multidrug-resistant human NCI/ADR cells after 72 hrs; format: functional, cell-based; conditions: NCI/ADR-RES
[17] = system: HT-29; test: Cytotoxicity against human HT-29 cells after 72 hrs; format: functional, cell-based; conditions: HT-29, 72 h
[18] = system: MCF7; test: Cytotoxicity against P-glycoprotein deficient wild type human MCF7 cells after 72 hrs; format: functional, cell-based; conditions: MCF7, 72 h
[19] = system: MCF7; test: Cytotoxicity against human MCF7 cells expressing P-glycoprotein after 72 hrs; format: functional, cell-based; conditions: MCF7, 72 h
[20] = system: MCF7; test: Resistance factor, ratio of IC50 for human MCF7 cells expressing P-glycoprotein to IC50 for P-glycoprotein deficient wild type human MCF7 cells; format: functional
[21] = Resistance factor, ratio of IC50 for human LCC-6 cells expressing P-glycoprotein to IC50 for P-glycoprotein deficient wild type human LCC-6 cells; format: functional; design: reference not given here
[22] = system: MCF7; test: Resistance factor, ratio of IC50 for P-glycoprotein deficient wild type human MCF7 cells to IC50 for multidrug-resistant human NCI/ADR cells; format: functional
[23] = Induction of tubulin polymerization at 10 uM in presence of Ca2+
[24] = Induction of tubulin polymerization at 10 uM in absence of GTP

SMILES	IC50 [7] [nM]	IC50 [12] [nM]	IC50 [13] [nM]	IC50 [17] [nM]	IC50 [18] [nM]	Ratio [21]	Ratio [22]	also measured
CC(=O)O[C@@]1(C2/C(C)=C(/O)C(=O)C3=C(C)[C@@H](OC(=O)[C@H](O)[C@H](CC(C)C)NC(=O)OC(C)(C)C)C[C@@](O)([C@H]2OC(=O)c2ccccc2)C3(C)C)CO[C@@H]1CCO (some centres undefined)	17.4	–	–	–	–	–	–	Ratio IC50 [1]: 8; IC50 [2]: 27.5 nM; IC50 [3]: 2240 nM; Ratio IC50 [4]: 129; IC50 [5]: 16.8 nM; IC50 [6]: 2620 nM; IC50 [8]: 2060 nM
CC(=O)O[C@H]1C(=O)[C@@]2(C)[C@H]([C@H](OC(=O)c3ccccc3)[C@]3(O)C[C@H](OC(=O)[C@H](O)[C@@H](NC(=O)c4ccccc4)c4ccccc4)C(C)=C1C3(C)C)[C@]1(OC(C)=O)CO[C@@H]1C[C@@H]2O [PACLITAXEL]	1.7	2.45	110	–	–	–	–	IC50 [9]: 25.7 nM; Activity [10]: Non-toxic; IC50 [2]: 7.2 nM; IC50 [3]: 17800 nM; IC50 [11]: 4.9 nM; Activity [14]: 8 days; IC50 [5]: 2.2 nM; Activity [15]: inactive
CC(=O)O[C@H]1C(=O)[C@@]2(C)[C@H]([C@H](OC(=O)c3ccccc3)[C@]3(O)[C@H]4OC/C=C/OCc5ccccc5C(=O)N[C@@H](c5ccccc5)[C@@H](O)C(=O)O[C@@H]4C(C)=C1C3(C)C)[C@]1(OC(C)=O)CO[C@@H]1C[C@@H]2O	1480	2070	2280	523	1650	–	–	IC50 [16]: 10000 nM
CC(=O)O[C@@]1([C@@H]2/C(C)=C(/O)C(=O)C3=C(C)[C@@H](OC(=O)[C@H](O)[C@H](C=C(C)C)NC(=O)OC(C)(C)C)C[C@@](O)([C@H]2OC(=O)c2cccc(F)c2)C3(C)C)CO[C@@H]1CCO	6.1	–	–	–	–	–	–	IC50 [2]: 6.9 nM; IC50 [3]: 745 nM; IC50 [5]: 4.9 nM; IC50 [6]: 2220 nM; IC50 [8]: 4450 nM
CC(=O)O[C@@]12CO[C@@H]1C[C@H](O)[C@@]1(C)C(=O)[C@H](OC(=O)N(C)C)C3=C(C)[C@@H](OC(=O)[C@H](O)[C@H](C=C(F)F)NC(=O)OC(C)(C)C)C[C@@](O)([C@@H](OC(=O)c4ccccc4)[C@H]21)C3(C)C	–	–	–	0.46	0.13	–	–	IC50 [9]: 1.58 nM; IC50 [19]: 4.3 nM; Ratio [20]: 33
CC(=O)O[C@H]1C(=O)[C@@]2(C)[C@H]([C@H](OC(=O)c3ccccc3)[C@]3(O)C[C@H](OC(=O)[C@H](O)[C@H](C=C(F)F)NC(=O)OC(C)(C)C)C(C)=C1C3(C)C)[C@]1(OC(C)=O)CO[C@@H]1C[C@@H]2O	–	–	–	0.41	0.099	–	–	IC50 [9]: 1.19 nM; IC50 [19]: 0.95 nM; Ratio [20]: 9.6
CC(=O)O[C@H]1C(=O)[C@@]2(C)[C@H]([C@H](OC(=O)c3ccccc3)[C@]3(O)[C@H]4OC/C=C/Cc5ccccc5C(=O)N[C@@H](C=C(C)C)[C@@H](O)C(=O)O[C@@H]4C(C)=C1C3(C)C)[C@]1(OC(C)=O)CO[C@@H]1C[C@@H]2O	–	130	618	–	398	–	–	IC50 [16]: 1000 nM
CC(=O)O[C@H]1C(=O)[C@@]2(C)[C@H]([C@H](OC(=O)c3ccccc3)[C@]3(O)[C@H]4OC/C=C\OCc5ccccc5C(=O)N[C@@H](c5ccccc5)[C@@H](O)C(=O)O[C@@H]4C(C)=C1C3(C)C)[C@]1(OC(C)=O)CO[C@@H]1C[C@@H]2O	198	348	1920	62	196	–	–	IC50 [16]: 1140 nM
CC(=O)O[C@H]1C(=O)[C@@]2(C)[C@H]([C@H](OC(=O)c3ccccc3)[C@]3(O)[C@H]4OC/C=C/Cc5ccccc5C(=O)N[C@@H](c5ccccc5)[C@@H](O)C(=O)O[C@@H]4C(C)=C1C3(C)C)[C@]1(OC(C)=O)CO[C@@H]1C[C@@H]2O	114	12.2	300	29.2	12.3	–	–	IC50 [16]: 592 nM
CCC(=O)O[C@H]1C(=O)[C@@]2(C)[C@H]([C@H](OC(=O)c3cccc(OC)c3)[C@]3(O)C[C@H](OC(=O)[C@H](O)[C@H](C=C(C)C)NC(=O)C4CCC4)C(C)=C1C3(C)C)[C@]1(OC(C)=O)CO[C@@H]1C[C@@H]2O	–	1.6	–	–	–	9.4	11	–
CCC(=O)O[C@H]1C(=O)[C@@]2(C)[C@H]([C@H](OC(=O)c3ccccc3)[C@]3(O)C[C@H](OC(=O)[C@H](O)[C@H](C=C(F)F)NC(=O)OC(C)(C)C)C(C)=C1C3(C)C)[C@]1(OC(C)=O)CO[C@@H]1C[C@@H]2O	–	–	–	0.34	0.12	–	–	IC50 [9]: 0.65 nM; IC50 [19]: 1.2 nM; Ratio [20]: 10
CCC(=O)O[C@H]1C(=O)[C@@]2(C)[C@H]([C@H](OC(=O)c3cccc(OC)c3)[C@]3(O)C[C@H](OC(=O)[C@H](O)[C@H](CC(C)C)NC(=O)C4CCCCC4)C(C)=C1C3(C)C)[C@]1(OC(C)=O)CO[C@@H]1C[C@@H]2O	–	1	–	–	–	12	9.3	–
CCC(=O)O[C@H]1C(=O)[C@@]2(C)[C@H]([C@H](OC(=O)c3ccccc3)[C@]3(O)C[C@H](OC(=O)[C@H](O)[C@H](CC(C)C)NC(=O)C4CCCCC4)C(C)=C1C3(C)C)[C@]1(OC(C)=O)CO[C@@H]1C[C@@H]2O	–	5.8	–	–	–	5.5	13	–
CC(=O)O[C@H]1C(=O)[C@@]2(C)[C@H]([C@H](OC(=O)c3ccccc3)[C@]3(O)[C@H]4OCC/C=C/c5ccccc5C(=O)N[C@@H](c5ccccc5)[C@@H](O)C(=O)O[C@@H]4C(C)=C1C3(C)C)[C@]1(OC(C)=O)CO[C@@H]1C[C@@H]2O	31	2.09	129	17	3.49	–	–	IC50 [16]: 183 nM; inhibition [23]: Active; inhibition [24]: Active
CC(=O)O[C@@]12CO[C@@H]1C[C@H](O)[C@@]1(C)C(=O)[C@H](OC(=O)C3CC3)C3=C(C)[C@@H](OC(=O)[C@H](O)[C@H](C=C(F)F)NC(=O)OC(C)(C)C)C[C@@](O)([C@@H](OC(=O)c4ccccc4)[C@H]21)C3(C)C	–	–	–	0.85	0.12	–	–	IC50 [9]: 5.85 nM; IC50 [19]: 6 nM; Ratio [20]: 50
CCC(=O)O[C@H]1C(=O)[C@@]2(C)[C@H]([C@H](OC(=O)c3ccccc3)[C@]3(O)C[C@H](OC(=O)[C@H](O)[C@H](C=C(C)C)NC(=O)C4CCCCC4)C(C)=C1C3(C)C)[C@]1(OC(C)=O)CO[C@@H]1C[C@@H]2O	–	1.3	–	–	–	10	18	–
CCC(=O)O[C@H]1C(=O)[C@@]2(C)[C@H]([C@H](OC(=O)c3ccccc3)[C@]3(O)C[C@H](OC(=O)[C@H](O)[C@H](C=C(C)C)NC(=O)C4CCCC4)C(C)=C1C3(C)C)[C@]1(OC(C)=O)CO[C@@H]1C[C@@H]2O	–	1.1	–	–	–	17	20	–
CC(=O)O[C@@]1([C@@H]2/C(C)=C(/O)C(=O)C3=C(C)[C@@H](OC(=O)[C@H](O)[C@H](CC(C)C)NC(=O)OC(C)(C)C)C[C@@](O)([C@H]2OC(=O)c2cccc(F)c2)C3(C)C)CO[C@H]1CCO	11.1	–	–	–	–	–	–	Ratio IC50 [1]: 39; IC50 [2]: 12.8 nM; IC50 [3]: 460 nM; Ratio IC50 [4]: 41; IC50 [5]: 11.8 nM; IC50 [6]: 3730 nM; IC50 [8]: 1500 nM
CCC(=O)O[C@H]1C(=O)[C@@]2(C)[C@H]([C@H](OC(=O)c3cccc(OC)c3)[C@]3(O)C[C@H](OC(=O)[C@H](O)[C@H](CC(C)C)NC(=O)C4CC4)C(C)=C1C3(C)C)[C@]1(OC(C)=O)CO[C@@H]1C[C@@H]2O	–	0.6	–	–	–	22	30	–
COc1ccc(CC(=O)O[C@H]2C(=O)[C@@]3(C)[C@H]([C@H](OC(=O)c4cccc(OC)c4)[C@]4(O)C[C@H](OC(=O)[C@H](O)[C@H](C=C(C)C)NC(=O)OC(C)(C)C)C(C)=C2C4(C)C)[C@]2(OC(C)=O)CO[C@@H]2C[C@@H]3O)cc1	–	0.4	–	–	–	1	3	–
